Most compounds without a hit are left out; they make up all but 4.1% or so of the library.
RGS4 inh – human RGS4 inhibition; HEK293 M3R/RGS4 inducible, Fluo-4 calcium flux; hits give high values; triggered by carbachol at its EC20; B-score at 10 µM; 310,000 compounds, 0.45% hits;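 active means B-score, a plate-corrected calcium signal, over three deviations above library mean, with baseline fluorescence within five deviations of library mean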;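 further: RGS4 expression induced by doxycycline in cells with stable M3 receptor; B-score is computed from the integrated fluorescence ratio over baseline after carbachol; higher B-score means a larger calcium signal and so more RGS4 inhibition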
Target sequence (P49798 whole entry, looked up): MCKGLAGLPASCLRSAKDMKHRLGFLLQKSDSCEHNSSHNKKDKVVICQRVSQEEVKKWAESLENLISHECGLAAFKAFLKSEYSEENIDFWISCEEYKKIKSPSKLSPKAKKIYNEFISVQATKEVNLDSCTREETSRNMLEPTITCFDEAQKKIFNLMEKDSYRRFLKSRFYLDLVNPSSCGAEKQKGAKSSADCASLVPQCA
MrgX1 allo act – allosterically activates human MrgX1 receptor signaling; Q96LB2; AID 588675; 310,000 compounds, 0.63% hits; B-score at 10 µM; MrgX1-HEK293, Fluo-4 calcium flux, FDSS; hits give high values;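 active means plate-corrected calcium response at least 3 library SD above typical, normal starting fluorescence, not activating the receptor alone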;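 further: compound read alongside a low EC10 to EC30 dose of BAM8-22 agonist; peak minus trough fluorescence over baseline measured at the second addition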
Target sequence (Q96LB2 whole entry, looked up): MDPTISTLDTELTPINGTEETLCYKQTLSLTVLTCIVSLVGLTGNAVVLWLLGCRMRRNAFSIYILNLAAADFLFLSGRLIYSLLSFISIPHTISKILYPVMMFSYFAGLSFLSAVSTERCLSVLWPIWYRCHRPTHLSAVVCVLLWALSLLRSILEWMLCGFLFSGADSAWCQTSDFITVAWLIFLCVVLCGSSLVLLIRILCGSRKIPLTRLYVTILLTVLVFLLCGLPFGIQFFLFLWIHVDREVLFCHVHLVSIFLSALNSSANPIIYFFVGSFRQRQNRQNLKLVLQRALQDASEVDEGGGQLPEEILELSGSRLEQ
RGS4 act – potentiators or activators of RGS4 | HEK293 M3R/inducible RGS4, carbachol calcium flux Fluo4; hits give low values | B-score at 10 µM | 310,000 compounds, 0.92% hits;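 active means B-score of the integrated calcium signal more than 4 SD below the library mean, with starting fluorescence not abnormally high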;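 further: negative B-score means reduced calcium response which marks RGS4 activation or potentiation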
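System – HEK293 FlpIn-TREx cells, stable M3R, doxycycline-inducible RGS4 · Reagent – ECmax carbachol challenge · Times – compound preincubation 20 min at room temperature before agonist · Technique – Fluo4 fluorescence kinetic imaging of calcium · Measure – B score of integrated Fluo4 ratio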
Kir21 inh – inhibitors of mouse Kir2.1 inward-rectifier potassium channel; B-score at 10 µM; 310,000 compounds, 0.85% hits; P35561; HEK293-Kir2.1, FluxOR thallium flux fluorescence; hits give low values; AID 1672;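 active means fluorescence ratio B-score at or below minus 3 SD of library scores, with starting-brightness B-score within 2 SD, cut at about -4.2 in these data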;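 further: channel flux triggered by added potassium and thallium sulfate stimulus; B-score of peak minus minimum fluorescence over baseline after thallium stimulus; more negative B-score means stronger Kir2.1 block with less thallium influx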
MrgX1 ag – human MrgX1 receptor agonism, primary screen | Q96LB2 | MrgX1-HEK293 cells, Fluo-4 calcium fluorescence, agonist mode; hits give high values | B-score at 10 µM | 310,000 compounds, 0.44% hits;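 active means calcium response B-score plate-corrected fluorescence ratio at least 3 library SD, with starting fluorescence B-score inside 5 SD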
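Material – MrgX1-expressing HEK293 cells · Input – 15,000 cells seeded per well · Dosing – compound as first of three additions · Times – overnight seeding, then 1 h dark dye loading · Measured by – kinetic Fluo-4 NW fluorescence of intracellular calcium · Read-out – B-scored fluorescence response ratio · Benchmarks – positive and negative control wells on each plate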
MrgX1 antag – blocks BAM8-22 activation of human MrgX1 receptor | 310,000 compounds, 1.3% hits | Q96LB2 | B-score at 10 µM | MRGX1-HEK293 calcium flux, Fluo-4, BAM8-22 antagonism; hits give low values;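 active means calcium-response B-score plate-corrected more than 3 library SD below zero, starting fluorescence within 5 deviations, no agonist response on first addition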;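 further: peak minus trough fluorescence over baseline after final BAM8-22 challenge near maximal dose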
MrgX1 ag reconf – human MrgX1 agonism, re-confirmation screen. shares compounds with MrgX1 ag. 600 compounds, 78% hits. activation, % at 10 µM. MrgX1-HEK293, Fluo-4 calcium fluorescence, FDSS;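 active means calcium signal rise, corrected for plate position, at least 3 library SD high, with starting brightness within 5 such deviations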
HEK293 Ca flux – counter-screen for MrgX1 antagonists: effect in parental HEK293 cells; fluorescence ratio F(max-min)/F0 at 10 µM; Fluo-4 calcium fluorescence, FDSS; shares compounds with MrgX1 antag; 4,000 compounds, 2% hits;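 active means duplicate-averaged calcium fluorescence ratio at least three times the standard deviation of buffer wells, a nonspecific response in parental cells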
HEK293 Ca counter – activity in parental HEK293 cells without MrgX1; shares compounds with MrgX1 antag; parental HEK293 calcium flux, Fluo-4 fluorescence ratio; hits give high values; fluorescence ratio F(max-min)/F0 at 10 µM; 4,000 compounds, 0.4% hits; AID 624114;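 active means calcium fluorescence ratio, averaged over duplicates, at least 3 SD of the buffer-well ratio, meaning a nonspecific response in receptor-free cells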;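 further: untransfected parental HEK293 lacking MrgX1 used as counterscreen for MrgX1 allosteric activators; fluorescence change taken during the second addition on a kinetic imager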
HEK293 Ca cntr2 – activity in parental HEK293 cells lacking MrgX1 receptor; Fluo-4 calcium fluorescence (FDSS); hits give high values; shares compounds with MrgX1 antag; 4,000 compounds, 8.7% hits; fluorescence ratio F(max-min)/F0 at 10 µM;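 active means calcium fluorescence ratio at least three times the spread of buffer wells, meaning a non-specific response in parental cells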
Numbers without * were called inactive; i = inactive; . = not tested or not shown.

SMILES	RGS4 inh	MrgX1 allo act	RGS4 act	Kir21 inh	MrgX1 ag	MrgX1 antag	MrgX1 ag reconf	HEK293 Ca flux	HEK293 Ca counter	HEK293 Ca cntr2
COc1ccc(/C=C(/C#N)C(=O)Nc2ccccc2C)cc1C(=O)O	i	i	i	-1.4	i	i	.	.	.	.
CN(Cc1cccc(C(F)(F)F)c1)C(=O)C1CCC(=O)N(CC2CCCCC2)C1 (centres undefined)	i	i	i	-1.1	i	i	.	.	.	.
Cc1ccc(Cl)cc1NC(=O)CC(O)(C(F)(F)F)C(F)(F)F	i	i	i	1.1	29*	i	196%*	i	i	47*
Nc1ccc(-c2cnc3ccccc3n2)cc1	i	i	i	2.9	28*	i	87%*	i	i	i
Cc1[nH]nc2c1-c1nc3ccccc3nc1C(C)(C)C2	i	i	i	-1.8	i	i	.	.	.	.
CCCCNc1cc(C)nc(NCc2ccccc2)n1	i	i	i	-12*	29*	i	241%*	i	i	i
Nc1nc2ccc(S(=O)(=O)N3CCCCC3)cc2s1	i	i	i	2.8	43*	i	256%*	i	i	53*
CC(C)(C)C(=O)/C=c1\s/c(=C\c2ccc(-c3ccc([N+](=O)[O-])cc3)o2)c(=O)n1CC(=O)NC(N)=O	i	i	i	-3.1	82*	i	464%*	0.017*	i	89*
Cc1ccc(-c2cc(NC(=O)CCl)n(-c3ccccc3)n2)cc1	i	i	i	-0.47	35*	i	150%*	i	i	i
Cc1ccc(S(=O)(=O)Nc2ccc3c(c2)nc2n3CCN(Cc3ccccc3)C2)cc1	i	i	i	-0.29	34*	i	i	i	i	i
COc1ccc(-c2csc(Nc3ccccc3)[n+]2Cc2ccccc2)cc1	i	i	i	0.56	i	i	.	.	.	.
Cc1ccc(C)c2nc3sc(C(=O)N4CCOCC4)c(N)c3cc12	i	i	i	-1.7	31*	i	284%*	i	i	82*
CC(=O)Cc1nsc(NC(=O)c2oc(-c3ccccc3Cl)cc2C)n1	i	i	i	-0.73	36*	i	112%*	i	i	i
c1ccc(Sc2nc(N3CCCCC3)nc(N3CCCCC3)n2)nc1	i	i	i	2.3	35*	i	211%*	i	i	59*
COc1ccc(/C=C2\SC(=S)N(CC3CCCO3)C2=O)cc1 (centres undefined)	i	i	i	-0.46	i	i	.	.	.	.
CCn1cnc2cc(NCc3ccc(Br)cc3)ccc21	i	i	i	-0.08	34*	i	197%*	i	i	i
CCOC1=C/C(=C/c2c(N)n3nc(CC(=O)N4CCCCC4)sc3nc2=O)C=CC1=O	i	i	i	-0.98	i	i	.	.	.	.
CCCc1[nH]n(-c2nc3ccccc3s2)c(=O)c1C=NCC1CCCO1 (centres undefined)	i	i	i	0.03	51*	i	187%*	i	i	i
COC(=O)c1c(Cl)c2n3ccccc3c(C)c(-c3ccccc3)c-2c1C(=O)OC	i	i	i	-0.81	27*	i	i	i	i	i
CC(C)Cc1csc(NC(=O)c2ccc(Cl)cc2)c1C(=O)O	i	i	i	-0.11	37*	i	224%*	i	i	52*
Cc1ccc(S(=O)(=O)Oc2ccc(/C=C3\C(=N)N4N=C(S(C)(=O)=O)SC4=NC3=O)cc2)cc1	i	i	i	0.05	i	i	.	.	.	.
Clc1ccc(C2=Nn3c(nnc3-c3cc(-c4ccccc4)n[nH]3)SC2)cc1	i	i	i	0.47	i	i	.	.	.	.
Fc1ccc(CCNC(=S)Nc2ccc(F)c(Cl)c2)cc1	i	i	i	-3.7	30*	i	150%*	i	i	i
CSc1cccc(NC(=O)CSc2ccc(Cl)cc2)c1	i	i	i	-0.39	i	i	.	.	.	.
CC(c1ccccc1)N1C(=O)c2ccc(C(=O)Nc3ccccc3C(=O)O)cc2C1=O (centres undefined)	i	i	i	0.06	i	i	.	.	.	.
SMILES	RGS4 inh	MrgX1 allo act	RGS4 act	Kir21 inh	MrgX1 ag	MrgX1 antag	MrgX1 ag reconf	HEK293 Ca flux	HEK293 Ca counter	HEK293 Ca cntr2
Cc1ccc(Cl)cc1NS(=O)(=O)N1CCOCC1	i	i	i	-0.97	i	i	.	.	.	.
O=C1CCN(Cc2ccccc2)CCN1CCSc1ccccc1	i	i	i	-0.44	i	i	.	.	.	.
O=C(Nc1cccc(F)c1)Nc1ccc2c(c1)CCC2	i	i	i	-0.02	i	i	.	.	.	.
CCCn1nnc(NC(=O)COc2ccc(Cl)cc2)n1	i	i	i	0.14	i	i	.	.	.	.
CN(C)c1cccc(N=C2C=C(N3CCOCC3)CC(C)(C)C2)c1	i	i	i	-0.77	i	i	.	.	.	.
CCNC(=S)N(CCCO)Cc1cc2cc3c(cc2[nH]c1=O)OCCO3	i	i	i	0.7	i	i	.	.	.	.
Cn1c2ccccc2c(=O)c2c(=O)n(C3CCCCC3)c(-c3ccco3)nc21	i	i	i	0.68	91*	i	589%*	i	i	113*
Cc1ccc(Sc2cc(C)nc(-c3ccccn3)n2)cc1	i	i	i	3.2	31*	i	210%*	i	i	i
O=C(NCc1ccco1)c1ccc2[nH]c(=O)c(=O)[nH]c2c1	i	i	i	2.1	i	i	.	.	.	.
Cn1c(CNc2ccc(Cl)cc2)nnc1SCC#N	i	i	i	-1.4	i	i	.	.	.	.
COc1ccc(C(=O)NNC(=S)NC(=O)c2ccc(OC)cc2)cc1	i	i	i	-1.1	81*	i	411%*	i	i	97*
Cc1cccc(CCN2C(Nc3ccccc3)=NC[C@@H]2CC(C)C)c1	.	i	.	.	114*	i	586%*	i	i	101*

Screening results as filed in PubChem BioAssay.
